This is an account of results in ChEMBL document CHEMBL2203175, “Discovery and optimization of sulfonyl acrylonitriles as selective, covalent inhibitors of protein phosphatase methylesterase-1” (J Med Chem, 2011).

Usually IC50 stands for the midpoint of a concentration-inhibition curve. What is called inhibition is the percentage by which the read-out fell short of the control.

In experiment [1] the target is T1, Protein phosphatase methylesterase 1 (Mus musculus, UniProt Q8BVQ5).
T1 sequence (Q8BVQ5 whole entry): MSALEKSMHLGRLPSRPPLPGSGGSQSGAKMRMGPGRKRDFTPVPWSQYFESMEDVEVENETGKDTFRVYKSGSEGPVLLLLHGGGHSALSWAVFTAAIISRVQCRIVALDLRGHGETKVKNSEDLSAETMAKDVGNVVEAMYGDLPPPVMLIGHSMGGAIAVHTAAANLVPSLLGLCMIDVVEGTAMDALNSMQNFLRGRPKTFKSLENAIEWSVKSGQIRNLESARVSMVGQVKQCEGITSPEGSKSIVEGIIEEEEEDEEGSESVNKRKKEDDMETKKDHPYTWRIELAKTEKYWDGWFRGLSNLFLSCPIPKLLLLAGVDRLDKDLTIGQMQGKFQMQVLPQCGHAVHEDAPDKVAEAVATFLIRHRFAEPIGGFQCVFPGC
The experiment is described as follows: Inhibition of PME1 binding to FP-rhodamine in mouse brain soluble proteome after 45 mins by gel-based competitive activity-based protein profiling assay.

Experiment [2] addresses T2, Protein phosphatase methylesterase 1 (Mus musculus) (UniProt Q8BVQ5).
T2 sequence (whole entry): T1 sequence (Q8BVQ5 whole entry)
The experiment in a line: Inhibition of PME1 binding to FP-rhodamine in mouse brain soluble proteome at 20 uM after 30 mins by […] activity-based protein profiling assay relative to control. The experiment is classed as tissue-based. In general terms: In fluorescence polarisation assays a small probe gives low polarisation when free and higher when bound to something large.

For experiment [3], the target named is Prolyl endopeptidase (Mus musculus) (UniProt Q9QUR6). The experiment is described as follows: Inhibition of prolyl endopeptidase binding to FP-rhodamine in mouse brain soluble proteome at 50 uM after 30 mins by […] activity-based protein profiling assay relative to control. The experiment is classed as tissue-based.
Sequence of Prolyl endopeptidase (Mus musculus) (Q9QUR6 whole entry, looked up): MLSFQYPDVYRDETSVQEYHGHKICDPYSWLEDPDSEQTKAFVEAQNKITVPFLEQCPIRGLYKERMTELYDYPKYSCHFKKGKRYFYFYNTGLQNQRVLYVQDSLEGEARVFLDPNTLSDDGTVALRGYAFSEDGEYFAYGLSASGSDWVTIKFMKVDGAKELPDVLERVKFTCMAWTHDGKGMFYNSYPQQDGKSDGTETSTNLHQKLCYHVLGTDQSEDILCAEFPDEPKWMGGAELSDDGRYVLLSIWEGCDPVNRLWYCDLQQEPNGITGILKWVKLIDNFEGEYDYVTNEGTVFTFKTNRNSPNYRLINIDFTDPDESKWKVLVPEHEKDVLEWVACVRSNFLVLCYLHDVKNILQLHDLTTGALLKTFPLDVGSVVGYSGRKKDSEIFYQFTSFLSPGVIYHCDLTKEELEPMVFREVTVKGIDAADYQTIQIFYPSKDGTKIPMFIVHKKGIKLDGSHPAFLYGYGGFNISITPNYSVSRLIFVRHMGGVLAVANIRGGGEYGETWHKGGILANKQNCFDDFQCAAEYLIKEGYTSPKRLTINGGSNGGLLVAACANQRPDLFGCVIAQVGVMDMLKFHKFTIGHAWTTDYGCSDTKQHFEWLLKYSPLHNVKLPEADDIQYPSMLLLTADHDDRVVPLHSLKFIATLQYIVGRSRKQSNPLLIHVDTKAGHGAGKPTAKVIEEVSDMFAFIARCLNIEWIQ
The target of experiment [4] is T3, Protein phosphatase methylesterase 1 (Homo sapiens) (UniProt Q9Y570).
T3 sequence (whole entry): T1 sequence (Q8BVQ5 whole entry) with T42S, G114S, S123P, V150I, A167S, A168S, V268I, N269S
The experiment in a line: Inhibition of PME1 expressed in untransfected HEK293T cells assessed as reduction in demethylated PP2A level at 500 nM after 1 hr by Western blot analysis. The experiment is classed as cell-based. Conditions: HEK-293T. The method in brief: (§1)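 HEK 293T cells, either stably overexpressing PME-1 or untransfected, treated in medium for 1 h at 37 °C. Total cell extract (2 mg/mL) run on reducing SDS-PAGE (10%) and blotted with demethylated-specific (4b7), methylated-specific (2A10) and total PP2A antibodies, imaged by infrared fluorescence. Mean ± SEM, n = 3, compared against DMSO-treated cells.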
In general terms: Immunoblotting shows a protein as a band on a membrane.

Experiment [5] has as its target Acylamino-acid-releasing enzyme (Mus musculus) (UniProt Q8R146). The experiment in a line: Inhibition of acyl peptide hydrolase binding to FP-rhodamine in mouse brain soluble proteome at 50 uM after 30 mins by […] activity-based protein profiling assay relative to control. Format: tissue-based.
Experiment [6] concerns the target T3, Protein phosphatase methylesterase 1 (Homo sapiens). The experiment in a line: Inhibition of PME1-based PP2A […] in human HEK293T cells at 50 uM after 3 hrs by Western blot analysis. Format: cell-based. Conditions: HEK-293T.
In experiment [7] the target is Acylamino-acid-releasing enzyme (Homo sapiens) (UniProt P13798). The experiment in a line: Inhibition of acyl peptide hydrolase binding to FP-rhodamine in human HEK293T cells at 0.5 to 50 uM after 30 mins by […] activity-based protein profiling assay. Conditions: HEK-293T.
Sequence of Acylamino-acid-releasing enzyme (Homo sapiens) (P13798 whole entry): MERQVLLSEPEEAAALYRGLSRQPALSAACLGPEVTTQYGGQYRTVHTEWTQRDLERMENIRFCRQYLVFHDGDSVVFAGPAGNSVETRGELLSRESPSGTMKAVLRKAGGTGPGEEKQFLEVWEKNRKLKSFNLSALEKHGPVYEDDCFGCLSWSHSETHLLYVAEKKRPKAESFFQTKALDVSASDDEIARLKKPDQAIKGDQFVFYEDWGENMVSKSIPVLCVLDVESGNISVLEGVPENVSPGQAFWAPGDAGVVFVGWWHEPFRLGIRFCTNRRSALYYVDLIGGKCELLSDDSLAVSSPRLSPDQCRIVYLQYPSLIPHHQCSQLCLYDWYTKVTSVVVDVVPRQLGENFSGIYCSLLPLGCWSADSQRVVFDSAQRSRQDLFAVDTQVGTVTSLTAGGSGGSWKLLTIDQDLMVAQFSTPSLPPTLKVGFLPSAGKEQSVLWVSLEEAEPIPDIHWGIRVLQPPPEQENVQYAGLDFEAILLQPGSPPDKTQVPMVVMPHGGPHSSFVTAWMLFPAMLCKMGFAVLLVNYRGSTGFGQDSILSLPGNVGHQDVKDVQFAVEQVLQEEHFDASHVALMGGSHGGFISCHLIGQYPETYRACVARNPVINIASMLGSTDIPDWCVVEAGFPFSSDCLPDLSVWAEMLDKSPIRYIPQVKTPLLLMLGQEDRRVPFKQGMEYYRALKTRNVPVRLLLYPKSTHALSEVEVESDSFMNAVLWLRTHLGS
For experiment [8], the target named is Protein phosphatase methylesterase 1 (Homo sapiens, UniProt Q9Y570). The experiment is described as follows: Inhibition of PME1 binding to FP-rhodamine in human MDA-MB-231 cells after 45 mins by gel-based competitive activity-based protein profiling assay.
Sequence of Protein phosphatase methylesterase 1 (Homo sapiens, UniProt Q9Y570) (Q9Y570 whole entry): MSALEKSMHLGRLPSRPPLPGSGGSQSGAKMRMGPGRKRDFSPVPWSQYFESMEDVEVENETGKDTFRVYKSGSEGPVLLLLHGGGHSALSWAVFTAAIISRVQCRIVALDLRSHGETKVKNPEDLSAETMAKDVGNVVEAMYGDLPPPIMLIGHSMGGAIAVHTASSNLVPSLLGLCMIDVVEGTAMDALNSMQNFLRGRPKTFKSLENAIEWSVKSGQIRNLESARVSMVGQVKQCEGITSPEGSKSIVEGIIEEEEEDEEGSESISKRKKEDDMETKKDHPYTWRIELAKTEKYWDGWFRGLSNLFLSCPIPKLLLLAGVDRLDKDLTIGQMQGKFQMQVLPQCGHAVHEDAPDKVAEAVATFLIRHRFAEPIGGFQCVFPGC
For experiment [9], the target named is T3, Protein phosphatase methylesterase 1 (Homo sapiens). The experiment in a line: Inhibition of PME1 overexpressed in HEK293T cells assessed as increase in methylated PP2A level at 20 uM after 1 hr by Western blot analysis. Format: cell-based. Conditions: HEK-293T. In short, it runs like this: as §1
Experiment [10] has the same target. The experiment in a line: Inhibition of PME1 overexpressed in HEK293T cells assessed as reduction in demethylated PP2A level at 20 uM after 1 hr by Western blot analysis relative to control. Format: cell-based. Conditions: HEK-293T. The method in brief:
as §1

Changes are numbered by the printed parent chain. The source made the active and inactive calls. The rule behind the calls is not given here.

Sequence of Acylamino-acid-releasing enzyme (Mus musculus) (Q8R146 whole entry): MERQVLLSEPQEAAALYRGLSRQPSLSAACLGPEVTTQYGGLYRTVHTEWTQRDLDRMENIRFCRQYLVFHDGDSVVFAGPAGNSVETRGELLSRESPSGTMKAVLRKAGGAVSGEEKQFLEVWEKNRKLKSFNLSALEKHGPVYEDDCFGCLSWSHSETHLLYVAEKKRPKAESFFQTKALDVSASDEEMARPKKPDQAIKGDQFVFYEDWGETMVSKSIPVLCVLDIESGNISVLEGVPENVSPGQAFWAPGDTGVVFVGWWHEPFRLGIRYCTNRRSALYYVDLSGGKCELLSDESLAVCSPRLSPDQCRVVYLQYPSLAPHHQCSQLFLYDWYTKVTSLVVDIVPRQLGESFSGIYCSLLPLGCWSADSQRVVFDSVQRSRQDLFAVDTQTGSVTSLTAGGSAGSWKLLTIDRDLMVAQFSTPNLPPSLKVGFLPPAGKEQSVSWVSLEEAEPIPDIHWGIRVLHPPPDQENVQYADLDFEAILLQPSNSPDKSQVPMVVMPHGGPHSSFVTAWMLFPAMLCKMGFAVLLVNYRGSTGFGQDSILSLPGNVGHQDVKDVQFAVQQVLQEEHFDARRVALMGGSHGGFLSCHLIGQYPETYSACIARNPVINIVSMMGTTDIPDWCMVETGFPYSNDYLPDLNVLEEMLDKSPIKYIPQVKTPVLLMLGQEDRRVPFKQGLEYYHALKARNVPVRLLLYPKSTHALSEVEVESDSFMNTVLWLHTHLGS

In [1], `CC(C)(C)S(=O)(=O)/C(C#N)=C/c1cccn1S(=O)(=O)c1ccccc1` gave an IC50 of 6.8 µM.
Same read-out and setting: then `CS(=O)(=O)/C(C#N)=C/c1cccn1S(=O)(=O)c1c(F)c(F)c(F)c(F)c1F`, with greater than 20 µM.
For the molecule `CS(=O)(=O)/C(=C/c1cccn1S(=O)(=O)c1ccccc1)CN`, the inhibition in experiment [2] was found to be 0%.
`CS(=O)(=O)C(=Cc1cccn1S(=O)(=O)c1ccccc1)S(C)(=O)=O`: the inhibition in [3] is greater than 50%; in experiment [2] it was 0%.
The molecule `CC(C)(C)S(=O)(=O)/C(C#N)=C/c1cccn1S(=O)(=O)c1cccc(C#N)c1` showed an IC50 in [1] of 3.4 µM.
In turn, `CS(=O)(=O)/C(C#N)=C/c1ccc[nH]1` came in with an inhibition in [2] of 0%.
On the same count and under the same terms, then `CS(=O)(=O)C(C#N)Cc1cccn1S(=O)(=O)c1ccccc1` (stereo unspecified), with 0%.
For `COC(=O)N1C(=O)[C@](c2ccccc2)(C2CCCC2)N1C(=O)OC`, the inhibition entry in experiment [4] was “Active”.
In experiment [2], `CS(=O)(=O)/C(C#N)=C/c1ccc([N+](=O)[O-])cc1` gave an inhibition of 0%.
`CS(=O)(=O)/C(C#N)=C/c1cccn1S(=O)(=O)c1ccccc1`: the figures for the inhibition in [5] and in experiment [2] were greater than 50% and 90%, respectively. Besides, the inhibition entry in experiment [6] and in [7] was “Active” throughout. The same molecule had an IC50 in experiment [8] of 10.8 µM.
In turn, `CS(=O)(=O)/C(C#N)=C/c1cccn1S(=O)(=O)c1ccc(Cl)cc1` yielded an inhibition in experiment [5] greater than 50%.
For `N#CC(C#N)=Cc1cccn1S(=O)(=O)c1ccccc1`, the inhibition in experiment [2] came to 50%.
For the molecule `N#C/C(=C\c1cccn1S(=O)(=O)c1ccccc1)S(=O)(=O)c1ccccc1`, the IC50 in experiment [1] is greater than 20 µM.
As for `CS(=O)(=O)/C(C#N)=C/c1cccn1S(=O)(=O)c1cccc(C#N)c1`, the IC50 in [1] worked out at 2.5 µM.
On the same count and under the same terms, under `CS(=O)(=O)/C(C#N)=C/c1cccn1S(=O)(=O)c1ccc([N+](=O)[O-])cc1` stands 3 µM.
Consider `CS(=O)(=O)/C(C#N)=C/c1cccn1S(=O)(=O)c1ccc(C#N)cc1`, for which, in [1], the IC50 is 4 µM. This molecule gave an inhibition in experiment [3] greater than 50%.
As for `CS(=O)(=O)/C(C#N)=C/c1ccccc1`, the inhibition in experiment [2] is 0%.
On to `N#C/C(=C\c1cccn1S(=O)(=O)c1cccc(C#N)c1)S(=O)(=O)c1ccc(F)cc1`, for which the IC50 in [1] was 0.64 µM. The inhibition entry in experiment [9] was “Active”. Moreover, the inhibition in experiment [10] was found to be 80%.
